In ChEMBL document CHEMBL1125419, “Stereospecificity of amino acid side chains in deltorphin defines binding to opioid receptors” (J Med Chem, 1992):
Square brackets hold non-standard residues; d marks the D form. Peptide text beside a SMILES is read from it. Nle = CCCC[C@H](N)C(=O)O

Columns and labels:
[1] = Opioid receptor delta selectivity was defined as the ratio between Ki(opioid receptor mu)/Ki(opioid receptor delta); format: protein assay
[2] = biological target: T1, Delta-type opioid receptor (Rattus norvegicus, UniProt P33533); test: Inhibition of [3H]DPDPE binding to Opioid receptor delta 1
Summary of the method: (§1)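 Male Sprague-Dawley rat brain synaptosomes incubated with 0.62 pmol [3H]DPDPE in 50 mM HEPES pH 7.5, 5 mM MgCl2, 1 μM bestatin, bacitracin, 8% glycerol, soybean trypsin inhibitor, 100 μM PMSF; 2 h at 22 °C, duplicates. GF/C filtration, Tris-BSA washes, scintillation counting. 4-9 peptide concentrations over 2-3 log units, n = 3-8; Ki by Cheng-Prusoff.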

Mu-type opioid receptor [3] = biological target: T2, Mu-type opioid receptor (Rattus norvegicus, UniProt P33535); test: Inhibition of [3H]DAGO binding to rat Opioid receptor mu 1
Mu-type opioid receptor [4] = biological target: T2, Mu-type opioid receptor; test: Compound was tested for its binding affinity against opioid receptor mu using [3H]DAGO as radioligand.
[5] = biological target: T1, Delta-type opioid receptor; test: Compound was tested for its binding affinity against opioid receptor delta using [3H]DPDPE as radioligand.; summary of the method: as §1

T1 sequence (P33533 whole entry): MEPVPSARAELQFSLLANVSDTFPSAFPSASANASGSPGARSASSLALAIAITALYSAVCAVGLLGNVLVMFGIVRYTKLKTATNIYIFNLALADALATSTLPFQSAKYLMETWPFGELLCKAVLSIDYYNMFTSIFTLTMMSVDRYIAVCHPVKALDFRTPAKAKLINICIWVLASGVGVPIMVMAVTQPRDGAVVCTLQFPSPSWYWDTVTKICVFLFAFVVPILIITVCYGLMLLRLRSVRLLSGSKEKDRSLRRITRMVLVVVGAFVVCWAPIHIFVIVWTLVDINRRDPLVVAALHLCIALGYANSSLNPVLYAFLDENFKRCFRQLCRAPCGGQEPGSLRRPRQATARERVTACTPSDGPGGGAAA
T2 sequence (P33535 whole entry): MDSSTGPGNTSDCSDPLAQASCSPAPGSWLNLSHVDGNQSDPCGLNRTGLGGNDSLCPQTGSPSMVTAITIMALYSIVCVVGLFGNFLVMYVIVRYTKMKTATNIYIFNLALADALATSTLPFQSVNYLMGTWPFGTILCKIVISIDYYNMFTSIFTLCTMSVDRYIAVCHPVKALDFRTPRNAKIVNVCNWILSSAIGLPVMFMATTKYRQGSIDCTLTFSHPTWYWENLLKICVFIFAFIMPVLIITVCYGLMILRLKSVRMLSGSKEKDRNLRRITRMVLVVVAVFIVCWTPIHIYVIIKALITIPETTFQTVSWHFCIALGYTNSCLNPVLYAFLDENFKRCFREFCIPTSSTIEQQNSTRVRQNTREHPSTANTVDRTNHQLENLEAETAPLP

SMILES	Selectivity [1]	Ki [2] [µM]	Ki (Mu-type opioid receptor [3]) [µM]	Ki (Mu-type opioid receptor [4]) [µM]	Ki [5] [µM]
CSCC[C@H](NC(=O)[C@H](CC(C)C)NC(=O)[C@@H](Cc1c[nH]cn1)NC(=O)[C@H](Cc1ccccc1)NC(=O)[C@@H](CCSC)NC(=O)[C@@H](N)Cc1ccc(O)cc1)C(=O)N[C@@H](CC(=O)O)C(N)=O	178				
CSCC[C@@H](NC(=O)[C@H](CC(C)C)NC(=O)[C@H](Cc1ccccc1)NC(=O)[C@@H](CCSC)NC(=O)[C@@H](N)Cc1ccc(O)cc1)C(=O)N[C@@H](CC(=O)O)C(N)=O		0.0258	0.407		
CSCC[C@H](NC(=O)[C@H](CC(C)C)NC(=O)[C@H](Cc1ccccc1)NC(=O)[C@@H](CCSC)NC(=O)[C@H](N)Cc1ccc(O)cc1)C(=O)N[C@@H](CC(=O)O)C(N)=O		0.477	7.41		
CSCC[C@H](NC(=O)[C@H](CC(C)C)NC(=O)[C@H](Cc1cnc[nH]1)NC(=O)[C@H](Cc1ccccc1)NC(=O)[C@@H](CCSC)NC(=O)[C@@H](N)Cc1ccc(O)cc1)C(=O)N[C@@H](CC(=O)O)C(N)=O [DELTORPHIN A]				0.344	0.00045
CSCC[C@H](NC(=O)[C@H](CC(C)C)NC(=O)[C@H](Cc1ccccc1)NC(=O)[C@@H](CCSC)NC(=O)[C@@H](N)Cc1ccc(O)cc1)C(=O)N[C@@H](CC(=O)O)C(N)=O		0.0126	0.352		
CSCC[C@H](NC(=O)[C@H](CC(C)C)NC(=O)[C@H](Cc1c[nH]cn1)NC(=O)[C@H](Cc1ccccc1)NC(=O)[C@@H](CCSC)NC(=O)[C@@H](N)Cc1ccc(O)cc1)C(=O)N[C@@H](CC(=O)O)C(N)=O	764				
CSCC[C@H](NC(=O)[C@H](CC(C)C)NC(=O)[C@H](Cc1cnc[nH]1)NC(=O)[C@H](Cc1ccccc1)NC(=O)[C@@H](CCSC)NC(=O)[C@H](N)Cc1ccc(O)cc1)C(=O)N[C@@H](CC(=O)O)C(N)=O				7.41	0.544
CCCC[C@H](NC(=O)[C@@H](N)Cc1ccc(O)cc1)C(=O)N[C@@H](Cc1ccccc1)C(=O)N[C@@H](Cc1c[nH]cn1)C(=O)N[C@@H](CC(C)C)C(=O)N[C@@H](CCSC)C(=O)N[C@@H](CC(=O)O)C(N)=O (H-Y[Nle]FHLMD-NH2)	272				
CSCC[C@H](NC(=O)[C@@H](CC(C)C)NC(=O)[C@H](Cc1c[nH]cn1)NC(=O)[C@H](Cc1ccccc1)NC(=O)[C@@H](CCSC)NC(=O)[C@@H](N)Cc1ccc(O)cc1)C(=O)N[C@@H](CC(=O)O)C(N)=O		0.0585	0.691		
CSCC[C@H](NC(=O)[C@H](CC(C)C)NC(=O)[C@@H](Cc1cnc[nH]1)NC(=O)[C@H](Cc1ccccc1)NC(=O)[C@@H](CCSC)NC(=O)[C@@H](N)Cc1ccc(O)cc1)C(=O)N[C@@H](CC(=O)O)C(N)=O				0.492	0.00277
CSCC[C@H](NC(=O)[C@H](CC(C)C)NC(=O)[C@@H](Cc1ccccc1)NC(=O)[C@@H](CCSC)NC(=O)[C@@H](N)Cc1ccc(O)cc1)C(=O)N[C@@H](CC(=O)O)C(N)=O		0.742	2.25		
CSCC[C@H](NC(=O)[C@@H](CC(C)C)NC(=O)[C@H](Cc1ccccc1)NC(=O)[C@@H](CCSC)NC(=O)[C@@H](N)Cc1ccc(O)cc1)C(=O)N[C@@H](CC(=O)O)C(N)=O		0.12	0.33		
CSCC[C@H](NC(=O)[C@H](CC(C)C)NC(=O)[C@H](Cc1ccccc1)NC(=O)[C@@H](C)NC(=O)[C@@H](N)Cc1ccc(O)cc1)C(=O)N[C@@H](CC(=O)O)C(N)=O		0.0139	0.567		
CSCC[C@H](NC(=O)[C@H](CC(C)C)NC(=O)[C@H](Cc1c[nH]cn1)NC(=O)[C@H](Cc1ccccc1)NC(=O)[C@@H](CCSC)NC(=O)[C@@H](N)Cc1ccc(O)cc1)C(=O)N[C@H](CC(=O)O)C(N)=O		0.00054	0.124		
CSCC[C@H](NC(=O)[C@H](CC(C)C)NC(=O)[C@H](Cc1c[nH]cn1)NC(=O)[C@@H](Cc1ccccc1)NC(=O)[C@@H](CCSC)NC(=O)[C@@H](N)Cc1ccc(O)cc1)C(=O)N[C@@H](CC(=O)O)C(N)=O	59			2.35	0.0396
CSCC[C@H](NC(=O)[C@H](CC(C)C)NC(=O)[C@H](Cc1c[nH]cn1)NC(=O)[C@H](Cc1ccccc1)NC(=O)[C@@H](CCSC)NC(=O)[C@H](N)Cc1ccc(O)cc1)C(=O)N[C@@H](CC(=O)O)C(N)=O	14				
CSCC[C@@H](NC(=O)[C@H](CC(C)C)NC(=O)[C@H](Cc1c[nH]cn1)NC(=O)[C@H](Cc1ccccc1)NC(=O)[C@@H](CCSC)NC(=O)[C@@H](N)Cc1ccc(O)cc1)C(=O)N[C@@H](CC(=O)O)C(N)=O		0.00096	0.146		
CSCC[C@H](NC(=O)[C@H](CC(C)C)NC(=O)[C@H](Cc1ccccc1)NC(=O)[C@@H](CCSC)NC(=O)[C@@H](N)Cc1ccc(O)cc1)C(=O)N[C@H](CC(=O)O)C(N)=O		0.00946	0.267		
CSCC[C@H](NC(=O)[C@H](CC(C)C)NC(=O)[C@H](Cc1c[nH]cn1)NC(=O)[C@H](Cc1ccccc1)NC(=O)[C@@H](C)NC(=O)[C@@H](N)Cc1ccc(O)cc1)C(=O)N[C@@H](CC(=O)O)C(N)=O	121			0.0437	0.00036
